In ChEMBL document CHEMBL3817772, “Design, Synthesis, and Biological Evaluations of Hydroxypyridonecarboxylic Acids as Inhibitors of HIV Reverse Transcriptase Associated RNase H” (J Med Chem, 2016):

Legend:
[1] = Inhibition of HIV-1 RT-RNase H activity expressed in Escherichia coli JM109 using internal cleavage measuring HTS-1 as substrate by fluorescence-based assay; parameters: species or system Human immunodeficiency virus 1
Method in brief: (§1)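 RT RNase H cleavage of fluorescein/Dabcyl-labelled RNA/DNA duplexes, with substrate in excess over RT. HTS-1 probes internal cleavage, HTS-2 DNA 3'-end-directed cleavage, and HTS-3 (fluorescein RNA annealed to Dabcyl DNA) RNA 5'-end-directed cleavage.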

[2] = Inhibition of HIV-1 RT-RNase H activity expressed in Escherichia coli JM109 using DNA 3'-end directed cleavage measuring HTS-2 as substrate by fluorescence-based assay; parameters: species or system Human immunodeficiency virus 1; method in brief: as §1
[3] = Inhibition of HIV-1 RT-RNase H activity expressed in Escherichia coli JM109 using RNA 5'-end directed cleavage measuring HTS-3 as substrate by fluorescence-based assay; parameters: species or system Human immunodeficiency virus 1; method in brief: as §1
[4] = Inhibition of HIV-1 RT-RNase H domain fragment expressed in Escherichia coli by fluorescence-based assay; parameters: species or system Human immunodeficiency virus 1
[5] = target: Human immunodeficiency virus type 1 reverse transcriptase (Human immunodeficiency virus 1, UniProt Q72547); assay: Inhibition of HIV-1 RT RNA-dependent DNA polymerase activity expressed in Escherichia coli JM109 using [3H]TTP/ poly(rA)-oligo(dT)16 as substrate incubated for 20 mins by liquid scintillation spectrometric analysis
Method in brief: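 RNA-dependent DNA polymerase reaction in 50 mM Tris-HCl pH 7.4 (37°C), 60 mM KCl, 5 mM MgCl2, with 10 µM [3H]-TTP and 40 nM poly(rA)-oligo(dT)16. Started with 10 nM RT, 20 min at 37°C. Quenched in ice-cold 10% TCA plus 20 mM sodium pyrophosphate, glass-fiber filtered, washed with TCA and ethanol. Incorporation counted by liquid scintillation.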

[6] = target: Human immunodeficiency virus type 1 integrase (Human immunodeficiency virus 1, UniProt Q7ZJM1, C280S/F185K); assay: Inhibition of full-length HIV-1 integrase F185K/C280S double mutant strand transfer activity expressed in Escherichia coli BL21(DE3) using oligo DNA as substrate preincubated for 10 mins followed by substrate addition incubated for 30 mins by plate reader analysis
[7] = system: Human immunodeficiency virus 1; assay: Inhibition of HIV-1 RT-RNase H domain expressed in Escherichia coli JM109 at 30 uM using HTS-1 as substrate preincubated for 10 mins followed by substrate/MgCl2 addition incubated for 10 mins by fluorescence-based assay
Method in brief: (§2)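 Order-of-addition RNase H assay, HIV-1 RT in this format. Final conditions: 100 nM RT, 250 nM HTS-1 RNA/DNA duplex, 6 mM MgCl2, 30 µM inhibitor, 1% DMSO. RT is pre-incubated 10 min at 37 °C with the specified components. Missing components are then added and the reaction runs 10 min at 37 °C. Fluorescence signal is corrected against a DMSO-only control. Mean ± SD of two independent experiments.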

[8] = system: Human immunodeficiency virus 1; assay: Inhibition of HIV-1 RT-RNase H domain expressed in Escherichia coli JM109 at 30 uM using HTS-1 as substrate preincubated with compound and MgCl2 for 10 mins followed by substrate addition incubated for 10 mins by fluorescence-based assay; method in brief: as §2
[9] = system: Human immunodeficiency virus 1; assay: Inhibition of HIV-1 RT-RNase H domain expressed in Escherichia coli JM109 at 30 uM using HTS-1 as substrate preincubated with compound/substrate for 10 mins followed by MgCl2 addition incubated for 10 mins by fluorescence-based assay; method in brief: as §2
[10] = system: Human immunodeficiency virus 1; assay: Inhibition of HIV-1 RT-RNase H domain expressed in Escherichia coli JM109 at 30 uM using HTS-1 as substrate preincubated with substrate for 10 mins followed by compound/MgCl2 addition incubated for 10 mins by fluorescence-based assay; method in brief: as §2
[11] = system: Human immunodeficiency virus 1; assay: Inhibition of HIV-1 RT-RNase H domain expressed in Escherichia coli JM109 at 30 uM using HTS-1 as substrate preincubated for 10 mins followed by substrate/MgCl2 addition incubated for 2 mins by fluorescence-based assay
Method in brief: (§3)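 Excess-RT order-of-addition RNase H assay. RT is pre-incubated 10 min at 37 °C with inhibitor or with substrate. Remaining components are added and the reaction runs 2 min at 37 °C. Fluorescence is DMSO-control corrected. Mean ± SD of two independent experiments.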

[12] = system: Human immunodeficiency virus 1; assay: Inhibition of HIV-1 RT-RNase H domain expressed in Escherichia coli JM109 at 30 uM using HTS-1 as substrate preincubated with substrate for 10 mins followed by compound/MgCl2 addition incubated for 2 mins by fluorescence-based assay; method in brief: as §3
[13] = system: Human immunodeficiency virus 1; assay: Antiviral activity against HIV-1 infected in human HeLa P4/R5 cells assessed as inhibition of virus replication pretreated for 16 hrs followed by infection measured after 48 hrs by fluorescence-based beta-galactosidase detection assay; type: functional, organism-based
Method in brief: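 P4R5 indicator cells (CD4, CXCR4, CCR5; HIV LTR-driven β-galactosidase reporter) seeded at 5×10^3 per well in DMEM/10% FBS with puromycin 0.5 µg/ml. Drug exposure 16 h, then HIV infection and a further 48 h. Infection read by fluorescence-based β-galactosidase detection. Triplicate data points; EC50 taken from dose-response.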

[14] = Cytotoxicity against human HeLa P4/R5 cells up to 25 uM; type: cell-based

Chain of Human immunodeficiency virus type 1 integrase (Q7ZJM1 entry or part of it C280S/F185K): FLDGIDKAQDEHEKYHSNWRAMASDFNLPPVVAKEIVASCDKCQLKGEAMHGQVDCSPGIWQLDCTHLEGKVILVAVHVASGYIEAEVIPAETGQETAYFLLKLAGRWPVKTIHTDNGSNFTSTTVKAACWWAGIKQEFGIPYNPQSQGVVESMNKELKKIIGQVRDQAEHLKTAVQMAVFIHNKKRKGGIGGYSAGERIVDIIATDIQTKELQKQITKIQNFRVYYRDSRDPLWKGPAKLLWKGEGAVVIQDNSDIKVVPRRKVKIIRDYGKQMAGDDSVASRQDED

Row | Structure (SMILES) | IC50 [1] [µM] | IC50 [2] [µM] | IC50 [3] [µM] | IC50 [4] [µM] | IC50 [5] [µM] | IC50 [6] [µM] | inhibition [7] [%] | inhibition [8] [%] | inhibition [9] [%] | inhibition [10] [%] | inhibition [11] [%] | inhibition [12] [%] | inhibition [13] | EC50 ([13]; Human immunodeficiency virus 1, P4/R5) [µM] | CC50 [14] [µM]
1 | O=C(O)c1cn(Cc2ccncc2)cc(O)c1=O | > 25 | > 25 | > 25 | > 25 | > 25 | > 100 |  |  |  |  |  |  |  |  | 
2 | O=C(O)c1c[nH]cc(O)c1=O | > 25 | > 25 | > 25 | 22 | > 25 | > 100 |  |  |  |  |  |  |  |  | 
3 | Cc1cc(Cn2cc(O)c(=O)c(C(=O)O)c2)ccc1F | 17 | > 25 | > 25 | 9.8 | > 25 | > 100 |  |  |  |  |  |  |  |  | 
4 | O=C(O)c1cn(Cc2ccc(F)cc2)cc(O)c1=O | 17 | > 25 | > 25 | 7.8 | > 25 | 35 |  |  |  |  |  |  |  |  | 
5 | O=C(O)c1cn(Cc2cccc(C(F)(F)F)c2)cc(O)c1=O |  | > 25 | > 25 |  | > 25 |  |  |  |  |  |  |  |  |  | 
6 | O=C(O)c1cn(Cc2ccc(Cl)cc2)cc(O)c1=O |  | > 25 | > 25 |  | > 25 |  |  |  |  |  |  |  |  |  | 
7 | CC(c1ccc(F)cc1)n1cc(O)c(=O)c(C(=O)O)c1 (centres undefined) | 16 | > 25 | > 25 | 5.3 | > 25 | 34 |  |  |  |  |  |  |  |  | 
8 | O=C(O)c1cn(Cc2cccc3ccccc23)cc(O)c1=O |  |  |  |  |  |  | 58 | 51 | 35 | 28 | 82 | 61 | Dose-dependent effect | 10 | > 25
9 | O=C(O)c1cn(CC2(c3ccccc3)CCCC2)cc(O)c1=O | 1.5 | 5.1 | 4.9 | 8.2 | 1.8 | 14 | 75 | 84 | 38 | 18 | 42 | 15 |  |  | 
10 | NCc1ccc(-c2ccc(Cn3cc(O)c(=O)c(C(=O)O)c3)cc2)cc1 |  | 4.4 | 3.9 | 4.4 | 3.2 | 7.79 |  |  |  |  |  |  |  |  | 
11 | O=C(O)c1cn(Cc2ccc(Cl)cc2Cl)cc(O)c1=O | 12 | > 25 | > 25 | 4.2 | > 25 | 25 |  |  |  |  |  |  |  |  | 
12 | NC(=O)c1cn(Cc2ccc(F)cc2)cc(O)c1=O | 12 | > 25 | > 25 | 6.8 | > 25 | 32 |  |  |  |  |  |  |  |  | 
13 | O=C(O)c1cn(Cc2ccccc2)cc(O)c1=O | > 25 | > 25 | > 25 | 11 | > 25 | 35 |  |  |  |  |  |  |  |  | 
14 | O=C(O)c1cn(Cc2ccccc2-c2ccccc2)cc(O)c1=O | 7.7 | 25 | > 25 | 5.1 | > 25 | 17 |  |  |  |  |  |  |  |  | 
15 | O=C(O)c1cn(Cc2ccc(Cl)c(Cl)c2)cc(O)c1=O | 14 | > 25 | > 25 | 4.7 | > 25 | 36 |  |  |  |  |  |  |  |  | 
16 | O=C(O)c1cn(Cc2ccc(Br)cc2)cc(O)c1=O | > 25 | > 25 | > 25 | > 25 | > 25 | > 100 |  |  |  |  |  |  |  |  | 
17 | O=C(O)c1cn(Cc2ccc(F)c(Cl)c2)cc(O)c1=O | 18 | > 25 | > 25 | 9.8 | > 25 | 44.5 |  |  |  |  |  |  |  |  | 
18 | O=C(O)c1ccc(Cn2cc(O)c(=O)c(C(=O)O)c2)cc1 | > 25 | > 25 | > 25 | 14 | > 25 | > 100 |  |  |  |  |  |  |  |  | 
19 | O=C(O)c1cn(Cc2ccc(-c3cnc4ccccc4c3)cc2)cc(O)c1=O | 0.9 |  |  |  |  |  | 95 | 68 | 66 | 50 | 91 | 74 |  |  | 
20 | O=C(O)c1cn(Cc2ccc(-c3ccccc3)cc2)cc(O)c1=O | 2.5 | 2.8 | 2.9 | 1.8 | 2.2 | 22 | 68 | 36 | 37 | 21 | 78 | 59 |  |  | 
21 | CS(=O)(=O)c1ccc(Cn2cc(O)c(=O)c(C(=O)O)c2)cc1 | > 25 | > 25 | > 25 | 25 | > 25 | > 100 |  |  |  |  |  |  |  |  | 
22 | O=C(O)c1cn(Cc2ccc(F)cc2F)cc(O)c1=O | 13 | > 25 | > 25 | 6.8 | > 25 | > 100 |  |  |  |  |  |  |  |  | 
23 | CCOC(=O)c1cn(Cc2ccc(F)cc2)cc(O)c1=O | > 25 | > 25 | > 25 | > 25 | > 25 | > 100 |  |  |  |  |  |  |  |  | 
24 | O=C(O)c1cn(-c2ccccc2)cc(O)c1=O | > 25 | > 25 | > 25 | > 25 | > 25 | 37 |  |  |  |  |  |  |  |  | 
25 | NS(=O)(=O)c1ccc(-c2ccc(Cn3cc(O)c(=O)c(C(=O)O)c3)cc2)cc1 | 0.65 | 1.5 | 1 | 1.3 | 1.2 | > 100 | 97 | 79 | 68 | 14 | 92 | 80 |  |  | 
26 | COc1ccc(Cn2cc(O)c(=O)c(C(=O)O)c2)cc1 |  |  |  |  | > 25 |  | 69 | 52 | 27 | 21 | 70 | 58 |  |  | 
27 | CC(c1cccc2ccccc12)n1cc(O)c(=O)c(C(=O)O)c1 (centres undefined) | 7 | > 25 | 13 | 3.7 | 19 | 2.26 |  |  |  |  |  |  |  |  | 
28 | O=C(O)c1cn(Cc2ccc(-c3cccnc3)cc2)cc(O)c1=O |  |  |  |  | > 25 |  |  |  |  |  |  |  |  |  | 
